High-throughput results as filed in PubChem.
L major viab = inhibitors of Leishmania major promastigote growth. Leishmania major promastigotes, resazurin fluorescence viability. inhibition, % at 10 µM. 9% of 200,000 active. AID 1063;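 further: promastigotes grown with compound for 44 hours at 28 °C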
GSH fluor = compound fluoresces at 488/530 nm on GSH beads | GSH beads flow cytometry, compound fluorescence 488/530 nm; active compounds read high | fluorescence (KMESF) at 10 µM | 0.25% of 190,000 active; in the data active means fluorescence above about 89;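 further: glutathione beads carrying GST-tagged Bcl family fusion proteins plus one bare bead set; values are compound well signal with DMSO vehicle wells as background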
Avidin fluor = avidin bead compound fluorescence profile. fluorescence (KMESF) at 10 µM. Avidin beads, compound fluorescence 488/530 nm, flow cytometry; active compounds read high. AID 1775. 0.38% of 220,000 active; in the data active means fluorescence above about 47
ABCB1 inh = human ABCB1 inhibition, ABCG2 as counter-screen; CCRF-Adr cells, JC-1 efflux, flow cytometry; inhibition, % at 6.6 µM; P08183; 0.067% of 190,000 active; in the data active means inhibition above about 40%;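 further: 0% = vehicle and 100% = reference inhibitor; higher value means more JC-1 retained so stronger ABCB1 efflux block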
ABCG2 block = inhibitors of human ABCG2 transporter, ABCB1 counter-screen; IgMXP3 cells, JC-1 efflux, flow cytometry; 0.1% of 190,000 active; Q9UNQ0; inhibition, % at 6.6 µM;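 active means inhibition above 80%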;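 further: 0% = DMSO and 100% = nicardipine control wells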
Target sequence (Q9UNQ0 whole entry, looked up): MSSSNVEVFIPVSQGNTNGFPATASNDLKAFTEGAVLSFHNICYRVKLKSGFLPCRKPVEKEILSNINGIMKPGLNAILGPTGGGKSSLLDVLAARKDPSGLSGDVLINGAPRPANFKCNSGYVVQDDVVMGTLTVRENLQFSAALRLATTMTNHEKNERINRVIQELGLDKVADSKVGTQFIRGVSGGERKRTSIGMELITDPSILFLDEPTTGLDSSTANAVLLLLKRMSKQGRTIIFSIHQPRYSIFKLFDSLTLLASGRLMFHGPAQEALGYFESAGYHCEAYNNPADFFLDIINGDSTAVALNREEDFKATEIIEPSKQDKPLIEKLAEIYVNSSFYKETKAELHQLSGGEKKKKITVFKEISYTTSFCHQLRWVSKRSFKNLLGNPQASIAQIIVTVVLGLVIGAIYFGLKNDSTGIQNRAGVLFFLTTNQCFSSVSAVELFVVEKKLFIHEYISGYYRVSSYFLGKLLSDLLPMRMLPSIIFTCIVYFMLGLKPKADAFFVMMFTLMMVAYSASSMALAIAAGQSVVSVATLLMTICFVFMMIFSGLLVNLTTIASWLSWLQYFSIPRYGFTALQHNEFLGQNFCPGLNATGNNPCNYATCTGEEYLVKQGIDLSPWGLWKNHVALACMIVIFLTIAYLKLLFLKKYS
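Test system: IgMXP3 (ABCG2) plus far-red-tagged CCRF-Adr (ABCB1) cells / Amount: 3 million cells/mL in well / Reagent: JC-1 transporter substrate / Timing: 10 min compound exposure, 25 °C / Signal: flow cytometry, 530 nm JC-1 signal / Read-out: percent efflux inhibition, scaled nicardipine 100% to DMSO 0% / Benchmarks: nicardipine as high control, DMSO as low control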
PKD1 kinase inh = blocks activity of human protein kinase D1; Q15139; PKD1 kinase fluorescence polarization assay; inhibition, % (no concentration beside the values); 0.056% of 200,000 active; AID 797
An asterisk follows results filed as active; nt = no result shown. Many of the other results were omitted from the sample, so hits are more common in it than they were. Unless noted, no stated cut-off is given here; in the data, active means inhibition above about 50%; inactive means the rest.

SMILES	L major viab	GSH fluor	Avidin fluor	ABCB1 inh	ABCG2 block	PKD1 kinase inh
Cc1ccc(C(=O)/C=C/c2ccccc2[N+](=O)[O-])cc1	42	10	10	3	17	-3
COC(=O)C1CSC(C(=O)OC)N1C(=O)CN1CC(C)OC(C)C1 (centres undefined)	-3	43	7	0	-1	-11
COc1cccc(CN(C(=O)/C=C/c2ccc(Cl)cc2)C2CCS(=O)(=O)C2)c1 (centres undefined)	12	11	15	0	4	-2
CCOc1ccc(NC(=S)N2CCC(N(C)CCN3CCOCC3)CC2)cc1	45	22	13	-1	-4	-6
COc1cccc(/C=C/C(=O)c2ccc(C)c([N+](=O)[O-])c2)c1	76*	10	17	1	31	-6
O=C(Nc1cccc(O)c1)c1cc(S(=O)(=O)N2CCCC2)ccc1Cl	3	39	4	1	1	2
CC(=O)Oc1ccc(N2C(=O)C3C(C2=O)C(C(=O)c2ccc(Cl)cc2)N2CCCC32)cc1 (centres undefined)	nt	nt	4	nt	nt	nt
Cc1c(-c2ccc(Br)cc2)nc2ccccn12	27	15	24	-1	36	-1
O=C(CSc1cccc[n+]1[O-])c1ccc(Cl)s1	0	27	11	1	6	0
Cc1c(Cc2ccccc2)c(=O)oc2cc(O)cc(O)c12	-13	23	10	0	2	-4
Cc1onc(-c2ccccc2Cl)c1C(=O)OCC(=O)Nc1ccc2c(c1)OCO2	21	263*	7	0	3	0
O=C1COc2ccc(C(=O)COC(=O)c3ccc4ccccc4n3)cc2N1	-7	12	6	1	34	0
COc1ccc(-c2c(C(F)(F)F)oc3c(CN4CCN(C)CC4)c(O)ccc3c2=O)cc1	100*	45	11	1	4	-2
O=C(NCCCN1CCOCC1)c1cc2c(s1)CCCC2	91*	13	34	0	0	-16
COc1ccc2nc(SCC(=O)N3CCN(c4ccccc4F)CC3)c(C#N)cc2c1	5	nt	nt	nt	nt	-2
CCOC(=O)C1(C(F)(F)F)N=C(c2cccnc2)OC(N2CCCCC2)=N1 (centres undefined)	4	23	4	1	9	0
Cc1onc(-c2ccccc2Cl)c1C(=O)OCC(=O)N1CCCc2ccccc21	14	267*	8	4	21	-2
Cc1c(CN2CCC(CO)(CC3CCCCO3)CC2)cnn1C (centres undefined)	-7	18	14	0	2	-5
COc1ccc(NC(=O)c2ccc3ccccc3n2)cc1S(=O)(=O)N1CCCCC1	1	16	11	1	7	1
C#CCNC(=O)C1=C[C@H](c2ccc(C(F)(F)F)cc2)C[C@H](OCCCCO)O1	0	18	5	0	2	8
CCN1CCN(c2ncnc3c2c(-c2ccccc2)cn3-c2ccc(F)cc2)CC1	86*	20	11	2	-2	-8
O=C(NCc1ccc2c(c1)OCO2)c1ccc(C2SCC(=O)N2Cc2ccco2)cc1 (centres undefined)	1	17	22	1	1	4
Cc1ccc(CNC(=O)CCc2ccc(S(=O)(=O)NC3CCCCC3)cc2)cc1	73*	29	2	1	1	4
Cc1cccc(NC(=O)CSc2nnc(NC(=O)c3ccc(S(=O)(=O)N4CCOCC4)cc3)s2)c1C	87*	4	14	-1	-2	-11
CCC1CSC(Nc2ccc(C(=O)/C=C/c3ccc(Oc4ccccc4)cc3)cc2)=N1 (centres undefined)	59*	5	3	1	15	-9
SMILES	L major viab	GSH fluor	Avidin fluor	ABCB1 inh	ABCG2 block	PKD1 kinase inh
CC(=O)Oc1ccc(C(=O)Nc2cc(NC(=O)c3ccc(OC(C)=O)cc3)cc(C(=O)NC(C)(C)C)c2)cc1	34	5	12	-1	-7	-14
CC1(C)CC(=O)c2c(O)cc(OCc3ccc(Br)cc3)cc2O1	69*	11	17	1	2	-1
COc1ccc(C(c2nnnn2C(C)(C)C)N2CCN(c3nc4ccccc4s3)CC2)cc1 (centres undefined)	57*	25	34	8	36	-1
CCOC(=O)c1c(C)oc(NC(=O)CCl)c1C(=O)OCC	10	20	11	0	9	-1
N#CC1=C(N)Nc2nc3ccccc3n2C1c1ccc(Cl)cc1 (centres undefined)	77*	9	17	0	10	0
Clc1ccc(OCCN2CCCCC2)c(Cl)c1	99*	17	7	0	2	-4
CCOC(=O)c1c(NC(=O)c2ccccc2)sc2c(O)c(CN(CC)CC)ccc12	100*	31	15	5	37	-13
O=C(N/N=C/c1ccc(-c2cccc([N+](=O)[O-])c2)o1)c1ccccc1O	93*	10	19	0	0	-3
O=C(/C=C/c1ccc(S(=O)(=O)NCc2ccco2)cc1)NCc1cccc(Cl)c1	94*	3	12	0	-1	9
COc1cc2c(cc1NC(=O)C(C)OC(=O)/C=C/c1ccc(OC(F)F)cc1)oc1ccccc12 (centres undefined)	80*	11	14	1	28	2
COc1ccc(C(=O)NC(=S)Nc2ccc(N3CCCC3)cc2)cc1	3	15	10	0	5	6
Cc1cccc(N2CCN(C(=S)NC3CCCCC3)CC2)c1C	nt	nt	12	nt	nt	nt
CC(C)N1CCc2c(sc(NC(=O)c3cc4cc([N+](=O)[O-])ccc4s3)c2C(N)=O)C1	100*	8	9	-1	0	-5
CCCCNCCCOc1cc(Cl)ccc1Cl	98*	44	16	0	1	-5
COc1cc(NC(=O)c2ccc(Cl)cc2Cl)ccc1NC(=O)c1cccs1	nt	nt	9	nt	nt	nt
CC(C)c1ccccc1NC(=O)c1cccc(NC(=O)c2ccccc2)c1	91*	23	22	0	2	0
CCOC(=O)N[C@H](Cc1c[nH]c2ccccc12)C(=O)NC1CC1	nt	nt	7	nt	nt	nt
CC(=O)OCCCN1c2ccccc2Nc2nnc(-c3ccccc3)cc21	32	25	11	2	6	7
Nc1nnc(-c2cc3c(ccc4ccccc43)oc2=O)s1	81*	10	10	0	1	2
Cc1cc(C)nc(NC(=O)c2ccc(COc3ccccc3Cl)cc2)c1	6	14	11	-1	-1	-4
COc1ccc(NC(=S)N(CCc2c(C)[nH]c3ccc(C)cc23)Cc2cccnc2)cc1	100*	18	nt	3	7	-9
OCC1(Cc2ccccc2)CCCN(Cc2cn[nH]c2-c2ccccc2)C1 (centres undefined)	1	18	11	1	2	-1
O=C1[C@@H]2CSCN2C(=O)CN1Cc1ccc(F)cc1	nt	nt	9	nt	nt	nt
CCOC(=O)c1sc(NC(=S)NC(=O)C2CCCC2)cc1C	-2	12	49*	0	0	-9
Cc1ccn(C(=O)c2ccc(NC(=O)CC(C)C)cc2)n1	1	15	6	0	1	-7
